PGC1a acetyl up = raises PGC1a acetylation signal in U2OS cells; U2OS PGC1a acetylation AlphaScreen, overnight; activation, % at 15.6 µM; 350,000 tested, 0.21% active; AID 651723;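 active = every replicate reaching activation of at least 50%, whatever the mean replicate activation; inconclusive = replicates that disagree or another doubt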;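 note: hits raise the AlphaScreen acetylation signal above neutral controls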
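System: Flag-PGC1a/GCN5 U2OS cells | Quantity: 7000 cells/well | Times: Overnight compound treatment, 37 °C | Measured by: AlphaScreen proximity luminescence, anti-acetyl-lysine antibody | Dosing: One concentration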
Hep G6PC suppr = PGC-1a acetylation activator altering hepatocyte G6PC expression. shares compounds with PGC1a acetyl up. primary mouse hepatocytes, G6PC mRNA qPCR, forskolin. G6PC suppression (normalized activity, % of positive control; higher = more suppression), % at 26 µM. 240 tested, under 10 active;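 active = dose curves showing G6PC suppression whose half-maximal dose is at most twice the top valid dose; inconclusive = flat curves with moderate negative activity, or unreliable fits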;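 note: G6PC expression relative to GAPDH housekeeping gene as delta delta Ct; 0% = median of neutral control wells and 100% = median of positive control wells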
PCK1 hep suppr = PGC-1a acetylation activator altering hepatocyte PCK1 expression; shares compounds with PGC1a acetyl up; primary mouse hepatocytes, PCK1 mRNA qPCR, forskolin-stimulated; PCK1 expression decrease, unspecified at 26 µM; 230 tested, under 10 active;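 active = compounds lowering PCK1 expression whose fitted half-maximal concentration is at most twice the top tested dose; inconclusive = flat fit with moderate opposite-direction effect, or poor fit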;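 note: values are delta delta Ct of PCK1 relative to GAPDH; higher delta delta Ct means lower PCK1 expression so positive values indicate hits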
Hep PGC-1a down = hepatocyte PGC-1a expression change via PGC-1a acetylation activation | max activity (PGC-1a expression decrease), % | primary mouse hepatocytes, PGC-1a mRNA qPCR, forskolin; top dose 26 µM | shares compounds with PGC1a acetyl up | 240 tested, under 10 active;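 active = compound lowering PGC-1a expression with fitted half-maximal concentration at most twice its top tested dose; inconclusive = flat curve with moderate opposite-direction effect, or poor fit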;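 note: 0% = neutral control wells median and 100% = positive control wells median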
An asterisk follows results filed as active; [ ] = remark or other dose. Not all results are given here.

Results for Cc1ccccc1Nc1ncnc2c1cnn2-c1ccccc1 ?
PGC1a acetyl up: -63

Results for Cc1cc2oc(=O)cc(CN3CCC(C)CC3)c2cc1C ?
PGC1a acetyl up: -42

How did CC(C)(C)C(=O)/C(=C\c1cccc([N+](=O)[O-])c1)n1cncn1 do in these assays?
PGC1a acetyl up: -96

How did C#CCN1[C@H](/C=C/C2CC2)[C@H](Cc2ccccc2)OC(=O)[C@@H]1[C@@H]1N[C@@H](C(=O)OC)C(C)(C)S1 do in these assays?
PGC1a acetyl up: -46

What do the screens show for `CCOC(=O)C1(Cc2cccc(F)c2)CCN(Cc2ccc(COC)o2)CC1`?
PGC1a acetyl up: -45

How did Cc1cc(C)n(CCc2nc3c4ccccc4n(CC#N)c(=O)n3n2)n1 do in these assays?
PGC1a acetyl up: -41

What do the screens show for `Cc1ccc(S(=O)(=O)N2CCN(C(=O)CSc3nc4ccccc4c(=O)[nH]3)CC2)c(C)c1`?
PGC1a acetyl up: -44

How did O=C(CSc1nc2ccc(Cl)cc2[nH]1)c1ccc2c(c1)OCO2 do in these assays?
PGC1a acetyl up: -49

What do the screens show for `O=C(Cc1ccccn1)NCC[C@H]1CC[C@@H](NC(=O)Nc2ccc(C(F)(F)F)cc2)[C@@H](CO)O1`?
PGC1a acetyl up: -102

Results for Cc1sc(NC(=O)c2cccs2)nc1-c1ccccc1 ?
PGC1a acetyl up: 80*; PCK1 hep suppr: 3.4; Hep PGC-1a down: 22

What do the screens show for `C[C@@H]1CN([C@@H](C)CO)C(=O)c2c(c3ccccc3n2C)-c2ccccc2CO[C@@H]1CN(C)C(=O)c1ccccc1`?
PGC1a acetyl up: 76*; Hep G6PC suppr: 22[23.5 µM]; PCK1 hep suppr: 44[23.5 µM]; Hep PGC-1a down: 169

Results for O=C(C[C@@H]1C=C[C@@H](NC(=O)Nc2ccc(F)cc2)[C@@H](CO)O1)NCCN1CCCC1 ?
PGC1a acetyl up: -48

How did O=C(CC1CC1)N[C@@H]1CC[C@H](CCNS(=O)(=O)c2ccc(Cl)cc2)O[C@H]1CO do in these assays?
PGC1a acetyl up: -64

Results for Cc1nc(N(CCO)C2CCCCC2)c2nnn(Cc3ccccc3)c2n1 ?
PGC1a acetyl up: -40

Results for CC(C)C(c1nnnn1Cc1ccccc1)N(Cc1ccco1)Cc1cccs1 (stereo not given) ?
PGC1a acetyl up: 91*; Hep G6PC suppr: 316; PCK1 hep suppr: 67; Hep PGC-1a down: 95

What do the screens show for `CCOC(=O)c1ccc(NC(=O)N2CCc3ccccc3C2)cc1`?
PGC1a acetyl up: inconclusive; Hep G6PC suppr: 25[8 µM]; PCK1 hep suppr: 22; Hep PGC-1a down: 117

Results for Cc1ccccc1CS(=O)(=O)c1nnc([C@H](Cc2ccccc2)NC(=O)OC(C)(C)C)o1 ?
PGC1a acetyl up: -55

What do the screens show for `C[C@H]1CN([C@@H](C)CO)C(=O)c2cccc(NC(=O)c3cnccn3)c2O[C@H]1CN(C)Cc1ccc(C(=O)Nc2ccccc2N)cc1`?
PGC1a acetyl up: 203*; Hep G6PC suppr: -39; PCK1 hep suppr: -7.5; Hep PGC-1a down: 93

Results for C=C1C(=O)[C@]23C[C@H]1CC[C@H]2[C@]1(C)[C@@H](OC(C)=O)CC[C@@](C)(C(=O)OC)[C@H]1C[C@@H]3OC(C)=O ?
PGC1a acetyl up: -94

How did CCCCC(O)(CCCC)C(=O)N/N=C(\C)c1ccc(Cl)cc1 do in these assays?
PGC1a acetyl up: -44

What do the screens show for `CC1(C)CCCN(C(=O)N2c3ccccc3Sc3ccccc32)C1`?
PGC1a acetyl up: inconclusive; Hep G6PC suppr: -23; PCK1 hep suppr: 14; Hep PGC-1a down: 82

Results for Cc1ccc(C(=O)c2c[nH]c(C(=O)NCc3cccnc3)c2)cc1 ?
PGC1a acetyl up: 75*; Hep G6PC suppr: 18; PCK1 hep suppr: 156; Hep PGC-1a down: 37

What do the screens show for `COC(=O)c1ccc(NC(=O)c2cccnc2)cc1`?
PGC1a acetyl up: 127*; PCK1 hep suppr: 68; Hep PGC-1a down: inconclusive

How did N#Cc1cccc(C(c2nnnn2C2CCCC2)N2CCCCCC2)c1 (stereo not given) do in these assays?
PGC1a acetyl up: inconclusive; Hep G6PC suppr: 33; PCK1 hep suppr: 231; Hep PGC-1a down: 92

How did CC(=O)c1ccc(NC(=O)N2CCc3ccccc3C2)cc1 do in these assays?
PGC1a acetyl up: 269*; Hep G6PC suppr: 45; PCK1 hep suppr: -13; Hep PGC-1a down: 45

Results for COc1cc(C2Nc3cccc4cccc(c34)N2)ccc1OC(C)=O ?
PGC1a acetyl up: -56

How did O=C1C2C3CCC(C3)C2C(=O)N1CNc1ccc(F)cc1 (stereo not given) do in these assays?
PGC1a acetyl up: -47

What do the screens show for `O=C(Nc1ccc2c(c1)OCO2)C1CCN(c2ccc(S(=O)(=O)N3CCOCC3)cc2)CC1`?
PGC1a acetyl up: -48; Hep G6PC suppr: -45; PCK1 hep suppr: 0.28; Hep PGC-1a down: 41

What do the screens show for `CC(C)(C)OC(=O)NC(Cc1ccccc1)C(=O)NCCCC(=O)O` (stereo not given)?
PGC1a acetyl up: -43

How did O=C(Nc1ccc(-c2noc(CCc3ccccc3)n2)cc1)c1cccnc1 do in these assays?
PGC1a acetyl up: 131*; Hep G6PC suppr: 28; PCK1 hep suppr: 2.8; Hep PGC-1a down: -18

What do the screens show for `COc1ccc(C2CC(=O)N(C)c3ccccc3S2)cc1` (stereo not given)?
PGC1a acetyl up: -41; Hep G6PC suppr: 39; PCK1 hep suppr: 45; Hep PGC-1a down: 57

How did Cc1ccc(NC(=S)NNC(=O)c2nn(C)c(C)c2Cl)cc1 do in these assays?
PGC1a acetyl up: -42

Results for COc1ccc2c3c([nH]c2c1)[C@H](CO)N(C(=O)c1ccncc1)CC31CN(C(=O)c2ccncc2)C1 ?
PGC1a acetyl up: -53

What do the screens show for `CCOc1ccc(N(C)S(=O)(=O)c2cc(-c3cc(C)no3)ccc2OC)cc1`?
PGC1a acetyl up: 54*; Hep G6PC suppr: 23; PCK1 hep suppr: 61; Hep PGC-1a down: 57

Results for O=C(CN1CCC(Cn2cnc3ccccc32)CC1)NCc1ccco1 ?
Hep G6PC suppr: 1; PCK1 hep suppr: -2.4; Hep PGC-1a down: 14

How did O=C(CCc1nc2ccccc2c(=O)[nH]1)OCC(=O)N1CCc2ccccc21 do in these assays?
PGC1a acetyl up: -53

Results for O=C(NC1CCCN(Cc2ccc(Cl)cc2)C1)c1ccccc1C(F)(F)F (stereo not given) ?
PGC1a acetyl up: -47

How did COCCNC(=O)c1ccc(C)cc1C do in these assays?
PGC1a acetyl up: -44

How did C[C@H](CO)N1C[C@H](C)[C@@H](CN(C)CC2CC2)Oc2cc(-c3cccnc3)ccc2S1(=O)=O do in these assays?
PGC1a acetyl up: -45
